Measurements: paper PMC10971414 (Science Advances, 2024)

Test system: FKBP12^F36V-PTPN2 H1975 cells
Test: Cell viability by CellTiter-Glo, FKBP12F36V-PTPN2 H1975
Assay type: cell-based
Conditions: read-out: IC50, cell viability; 6 days
Outline: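 H1975 cells lentivirally transduced to express Flag-FKBP12F36V-PTPN2 (TC45 short isoform) were seeded at 3000 cells/well in full medium for 24 h. They were then treated with test compound at a range of concentrations under serum-free conditions for 4 or 6 days. Viability was measured by CellTiter-Glo luminescence and normalised to DMSO controls. Three replicates, mean and SD.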

- IC50: 2110 nM
Compound: CN(C)C/C=C/C(=O)Nc1cc2c(Nc3ccc(F)c(Cl)c3)ncnc2cc1O[C@H]1CCOC1 [afatinib]
